Laboratory results taken from paper PMC7590959 (Journal of medicinal chemistry, 2020).

Key:
[1] = target: hERG (Homo sapiens, UniProt Q12809); assay: hERG binding; conditions: 30 μM
[2] = target: OXA-23 (Acinetobacter baumannii, UniProt Q9L4P2); assay: β-Lactamase hydrolysis, OXA-23; format: biochemical; conditions: OXA-23, 200 nM enzyme, 100 μM 1
[3] = tested on: primary human hepatocytes; assay: Toxicity against primary human hepatocytes; format: cell-based; conditions: maximum concentration 100 μM, 72 h incubation
[4] = tested on: Caco-2; assay: Caco-2 permeability; format: in vitro ADME
[5] = tested on: eight CYP enzymes; assay: CYP inhibition; format: in vitro ADME; conditions: 30 μM
[6] = tested on: PER-2; assay: β-Lactamase hydrolysis, PER-2; format: biochemical; conditions: PER-2, 200 nM enzyme, 100 μM 1
[7] = target: KPC-2 (Klebsiella pneumoniae, UniProt Q9F663); assay: β-Lactamase hydrolysis, KPC-2; format: biochemical; conditions: KPC-2, 200 nM enzyme, 100 μM 1
[8] = Plasma PK after IV administration in mice; format: in vivo; conditions: CD-1, mouse, 50 mg/kg
Outline: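 CD-1 mice in groups of 24 received 50 mg/kg IV with parallel sampling. Blood was taken by cardiac puncture under isoflurane into lithium heparin or K2EDTA tubes and kept on ice. Tubes were spun at 2500 × g for 15 min at 4 °C within 1 h, and plasma was stored at −70 °C. Samples were acetonitrile-precipitated and run by HPLC-MS/MS against a spiked-plasma calibration curve with internal standard. Parameters were derived by noncompartmental analysis.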

[9] = target: PDC-3 (Pseudomonas aeruginosa, UniProt P24735, T105A); assay: β-Lactamase hydrolysis, PDC-3; format: biochemical, P. aeruginosa
[10] = target: OXA-24 (Acinetobacter baumannii, UniProt Q8RLA6); assay: β-Lactamase hydrolysis, OXA-24; format: biochemical; conditions: OXA-24, 200 nM enzyme, 100 μM 1
[11] = tested on: seven other tested ion channels; assay: Other ion channels; format: binding; conditions: 30 μM
[12] = tested on: Gram-negative isolates; assay: Abbreviated MIC panel of Gram-negative isolates; format: cell-based
Outline: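 Broth microdilution MIC using iron-depleted cation-adjusted Mueller–Hinton broth, except where noted otherwise. The inoculum was lowered to 6 × 10^4 CFU/mL.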

[13] = tested on: K. pneumoniae (100 clinical isolates); conditions: comparator MICs from the original studies; cited from earlier work
[14] = tested on: P. aeruginosa (197 clinical isolates); conditions: comparator MICs from the original studies; cited from earlier work
[15] = IV bags, in 24 h after reconstitution; known, ref not given; cited from earlier work

hERG, sequence (Q12809 whole entry): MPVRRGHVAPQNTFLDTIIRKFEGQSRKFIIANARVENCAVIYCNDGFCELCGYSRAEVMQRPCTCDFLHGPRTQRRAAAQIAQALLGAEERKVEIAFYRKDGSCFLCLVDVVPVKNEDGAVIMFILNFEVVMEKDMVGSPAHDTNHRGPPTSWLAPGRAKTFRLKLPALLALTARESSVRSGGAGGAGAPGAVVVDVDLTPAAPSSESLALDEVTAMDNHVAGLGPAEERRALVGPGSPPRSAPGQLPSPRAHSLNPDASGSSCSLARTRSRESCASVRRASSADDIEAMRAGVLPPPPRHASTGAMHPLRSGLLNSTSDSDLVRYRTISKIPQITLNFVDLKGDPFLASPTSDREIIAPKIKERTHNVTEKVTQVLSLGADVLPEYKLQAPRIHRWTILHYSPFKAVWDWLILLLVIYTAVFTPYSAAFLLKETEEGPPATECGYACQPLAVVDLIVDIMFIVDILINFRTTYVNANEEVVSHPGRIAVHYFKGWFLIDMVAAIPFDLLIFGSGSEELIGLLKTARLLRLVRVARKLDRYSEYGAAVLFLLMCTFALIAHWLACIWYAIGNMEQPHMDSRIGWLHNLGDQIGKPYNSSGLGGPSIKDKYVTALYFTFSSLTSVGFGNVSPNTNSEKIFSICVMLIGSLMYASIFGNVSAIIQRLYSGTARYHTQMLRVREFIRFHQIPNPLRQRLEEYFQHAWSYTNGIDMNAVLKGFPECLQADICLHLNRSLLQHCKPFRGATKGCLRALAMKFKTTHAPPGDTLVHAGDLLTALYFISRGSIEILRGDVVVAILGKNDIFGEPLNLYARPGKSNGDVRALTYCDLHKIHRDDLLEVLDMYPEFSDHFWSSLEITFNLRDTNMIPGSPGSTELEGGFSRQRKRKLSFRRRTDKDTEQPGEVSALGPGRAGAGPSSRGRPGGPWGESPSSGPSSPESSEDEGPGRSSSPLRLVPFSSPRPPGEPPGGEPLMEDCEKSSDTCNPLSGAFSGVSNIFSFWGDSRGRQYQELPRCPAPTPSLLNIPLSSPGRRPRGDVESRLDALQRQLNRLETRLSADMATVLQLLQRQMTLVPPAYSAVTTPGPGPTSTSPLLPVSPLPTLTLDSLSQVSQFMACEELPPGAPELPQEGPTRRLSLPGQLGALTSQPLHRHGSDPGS

CC(C)(O/N=C(\C(=O)N[C@H]1CN2CC(C(=O)NCCN3C(=O)c4cc(O)c(O)cc4C3=O)=C(C(=O)O)N2C1=O)c1csc(N)n1)C(=O)O [Compound 1, (S,Z)-6-(2-(2-Aminothiazol-4-yl)-2-(((2-carboxypropan-2-yl)oxy)imino)acetamido)-2-((2-(5,6-dihydroxy-1,3-dioxoisoindolin-2-yl)ethyl)carbamoyl)-5-oxo-6,7-dihydro-1H,5H-pyrazolo[1,2-a]pyrazole-3-carboxylic Acid]
hERG binding [1]: does not bind
hydrolysis by β-lactamase [2]: hydrolysis was not detected
toxicity [3]: not found
Caco-2 permeability [4]: poor
CYP inhibition [5]: does not inhibit
hydrolysis by β-lactamase [6]: hydrolysis was not detected
hydrolysis by β-lactamase [7]: hydrolysis was not detected
clearance at 2 h [8]: 14 mL/min/kg
concentration at 2 h [8]: > 1000 ng/mL
hydrolysis by β-lactamase [9]: hydrolysis was not detected
hydrolysis by β-lactamase [10]: hydrolysis was not detected
ion channel binding [11]: does not bind

CC(C)(O/N=C(\C(=O)N[C@H]1CN2CC(C(=O)NCCc3ccccc3)=C(C(=O)O)N2C1=O)c1csc(N)n1)C(=O)O [Compound 2, (S,Z)-6-(2-(2-Aminothiazol-4-yl)-2-(((2-carboxypropan-2-yl)oxy)imino)acetamido)-5-oxo-2-(phenethylcarbamoyl)-6,7-dihydro-1H,5H-pyrazolo[1,2-a]pyrazole-3-carboxylic Acid]
MIC [12]: > 64 µg/mL

CC(C)(O/N=C(\C(=O)N[C@@H]1C(=O)N2C(C(=O)[O-])=C(C[n+]3ccccc3)CS[C@H]12)c1csc(N)n1)C(=O)O [ceftazidime (4), ceftazidime]
MIC50 [13]: >64 µg/mL
MIC90 [13]: >64 µg/mL
MIC90 [14]: >16 µg/mL

C[C@@H](O)[C@H]1C(=O)N2C(C(=O)O)=C(S[C@@H]3CN[C@H](C(=O)N(C)C)C3)[C@H](C)[C@H]12 [meropenem (6), meropenem]
MIC90 [13]: >64 µg/mL
degradation after reconstitution [15]: > 30%
MIC90 [14]: >8 µg/mL
